Experimental data pooled from the literature.
Compare with care: the assays were run in different laboratories.
Cell line: CCRF-CEM
Effect on: cell growth or viability

| Structure (SMILES) | test | conditions | endpoint | result |
| --- | --- | --- | --- | --- |
| COc1cc(-c2cn(-c3cc(=O)oc4ccc(Cl)cc34)nn2)cc(OC)c1OC | – | 48 h | CC50 | 37200 nM |
| COc1cccc(Oc2ccccc2NC(=O)CNC(=O)c2cccc3ccccc23)c1 | SRB | 48 h | GI50 | 363 nM |
| O=C1C(=Cc2ccc(Cl)c(Cl)c2)CN(C(=O)C(Cl)Cl)CC1=Cc1ccc(Cl)c(Cl)c1 | imaging | 24 h | CC50 | 93.2 nM |
| COc1ccc(C(=O)/C=C/c2ccc3ccccc3c2)cc1S(N)(=O)=O | SRB | 48 h | GI50 | 2600 nM |
| O=C(CN1C(=O)SC(=Cc2ccccn2)C1=O)Nc1nc2ccccc2s1 | MTT | 48 h | CC50 | 11900 nM |
| O=C1C(=Cc2ccc(F)c(F)c2)CN(C(=O)C(Cl)Cl)CC1=Cc1ccc(F)c(F)c1 | imaging | 24 h | CC50 | 99.3 nM |
| COc1ccc(-c2cn(-c3cc(=O)oc4ccc(Br)cc34)nn2)cc1 | – | 48 h | CC50 | 9800 nM |
| COc1ccc(C(=O)/C=C/c2cccc(Cl)c2Cl)cc1S(N)(=O)=O | SRB | 10 µM | inhibition | 99% |
